We go through 18 molecules from ChEMBL document CHEMBL1156307 (J Med Chem, 2010).

For one data set, the target named is Histone deacetylase 1 (Homo sapiens, UniProt Q13547). Kind of data set: Inhibition of FLAG-tagged HDAC1 expressed in HEK293 cells by fluorescent assay. The format is cell-based.
The subject of a further data set is HCT-116. Nature of the data set: Antiproliferative activity against human HCT116 cells by MTS assay. The class given is functional, cell-based. The method in brief:
(§1)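 Monolayer proliferation assay. Cells were seeded at 5000-10000 per well and exposed to eight serial compound dilutions for 72 h. Viability was read by CellTiter-Glo or MTS per the kit protocol, and IC50 was taken from growth curves. Each determination averaged triplicate concentration-inhibition curves. Values are the mean ± standard deviation of two separate determinations.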
(In general: Tetrazolium assays rely on reduction of a dye to a coloured formazan, in cell work by metabolically active cells.)

The target in data set [1] is Voltage-gated inwardly rectifying potassium channel KCNH2 (Homo sapiens, UniProt Q12809). Nature of the data set: Inhibition of human ERG expressed in CHO cells by automated patch clamp electrophysiology assay. A general note: The patch-clamp technique gives a direct electrical read-out from membranes.
Data set [2] can be described thus: Antiproliferative activity against human H1299 cells by MTS assay. The class given is functional, cell-based. The conditions noted are these: NCI-H1299. The method in brief: as §1
Data set [3] in a line: Association constant, pKa at pH 2 to 12. The class given is physicochemical.
The next data set addresses Histone deacetylase 4 (Homo sapiens, UniProt P56524). Kind of data set: Inhibition of HDAC4 expressed in baculovirus system by fluorescent assay. Summed up:
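HDAC4 purified from a baculovirus expression system. Substrate bis-Boc-(Ac)Lys-rhodamine 110; its deacetylation generates a fluorophore, read on a fluorometric plate reader.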

The next data set deals with T1, Histone deacetylase 8 (Homo sapiens, UniProt Q9BY41).
T1 sequence (Q9BY41 whole entry): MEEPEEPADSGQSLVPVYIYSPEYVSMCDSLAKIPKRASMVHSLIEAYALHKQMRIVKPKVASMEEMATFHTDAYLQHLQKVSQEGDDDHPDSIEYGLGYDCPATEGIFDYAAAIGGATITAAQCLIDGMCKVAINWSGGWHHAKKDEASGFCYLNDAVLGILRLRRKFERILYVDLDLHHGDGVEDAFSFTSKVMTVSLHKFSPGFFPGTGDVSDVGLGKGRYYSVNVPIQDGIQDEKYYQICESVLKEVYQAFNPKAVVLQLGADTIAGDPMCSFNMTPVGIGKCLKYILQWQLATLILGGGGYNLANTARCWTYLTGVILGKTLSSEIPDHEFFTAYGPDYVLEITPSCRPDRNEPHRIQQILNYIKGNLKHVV
Kind of data set: Inhibition of HDAC8 expressed in baculovirus system by fluorescent assay.

The target in the next data set is Histone deacetylase 2 (Homo sapiens, UniProt Q92769). Kind of data set: Inhibition of HDAC2 expressed in baculovirus system by fluorescent assay.
In the next data set the target is Histone deacetylase 3 (Homo sapiens, UniProt O15379). Nature of the data set: Inhibition of FLAG-tagged HDAC3 expressed in HEK293 cells by fluorescent assay. The format is cell-based. Summed up: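 HDAC3 immunopurified from 293 cells stably expressing FLAG-tagged enzyme. Substrate bis-Boc-(Ac)Lys-rhodamine 110; its deacetylation releases a fluorophore, read on a fluorometric plate reader.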

For data set [4], the target named is T2, Protein deacetylase HDAC6 (Homo sapiens, UniProt Q9UBN7).
T2 sequence (Q9UBN7 whole entry): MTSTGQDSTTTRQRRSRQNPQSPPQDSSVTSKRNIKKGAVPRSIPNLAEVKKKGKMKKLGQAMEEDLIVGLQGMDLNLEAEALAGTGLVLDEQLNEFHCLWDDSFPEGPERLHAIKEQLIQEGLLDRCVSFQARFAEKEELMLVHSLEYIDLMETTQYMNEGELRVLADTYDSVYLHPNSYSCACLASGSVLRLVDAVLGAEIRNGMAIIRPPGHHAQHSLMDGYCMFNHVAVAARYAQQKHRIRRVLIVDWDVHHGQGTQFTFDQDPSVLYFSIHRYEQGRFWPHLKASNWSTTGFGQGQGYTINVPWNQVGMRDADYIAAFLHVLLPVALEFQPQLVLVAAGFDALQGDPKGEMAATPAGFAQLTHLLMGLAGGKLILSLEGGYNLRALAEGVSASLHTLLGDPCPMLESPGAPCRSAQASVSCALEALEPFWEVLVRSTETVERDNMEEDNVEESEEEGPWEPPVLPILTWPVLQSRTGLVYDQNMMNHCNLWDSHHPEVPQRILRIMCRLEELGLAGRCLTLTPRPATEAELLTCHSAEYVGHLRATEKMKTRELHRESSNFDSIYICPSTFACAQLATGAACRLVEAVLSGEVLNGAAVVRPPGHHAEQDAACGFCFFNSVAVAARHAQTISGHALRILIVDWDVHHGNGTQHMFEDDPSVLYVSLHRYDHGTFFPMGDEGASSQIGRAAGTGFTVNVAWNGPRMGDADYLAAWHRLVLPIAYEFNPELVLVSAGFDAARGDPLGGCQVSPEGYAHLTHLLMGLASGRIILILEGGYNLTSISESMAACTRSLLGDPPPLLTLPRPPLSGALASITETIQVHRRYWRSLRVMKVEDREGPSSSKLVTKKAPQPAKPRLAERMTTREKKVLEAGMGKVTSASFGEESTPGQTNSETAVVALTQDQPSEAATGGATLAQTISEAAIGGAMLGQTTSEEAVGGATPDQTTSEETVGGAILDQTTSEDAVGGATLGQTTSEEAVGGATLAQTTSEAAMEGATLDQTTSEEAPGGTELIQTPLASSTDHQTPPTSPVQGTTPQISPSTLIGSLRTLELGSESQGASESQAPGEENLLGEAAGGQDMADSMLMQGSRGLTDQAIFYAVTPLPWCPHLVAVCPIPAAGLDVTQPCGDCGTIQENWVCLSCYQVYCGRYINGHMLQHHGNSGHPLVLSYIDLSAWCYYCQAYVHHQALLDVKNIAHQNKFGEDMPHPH
Nature of the data set: Inhibition of FLAG-tagged HDAC6 expressed in HEK293 cells by fluorescent assay. The class given is cell-based. Summed up: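 HDAC6 immunopurified from 293 cells stably expressing the FLAG-tagged isoform. Deacetylation of the bis-Boc-(Ac)Lys-rhodamine 110 substrate releases a fluorophore, read on a fluorometric plate reader.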

Voltage-gated inwardly rectifying potassium channel KCNH2, sequence (Q12809 whole entry): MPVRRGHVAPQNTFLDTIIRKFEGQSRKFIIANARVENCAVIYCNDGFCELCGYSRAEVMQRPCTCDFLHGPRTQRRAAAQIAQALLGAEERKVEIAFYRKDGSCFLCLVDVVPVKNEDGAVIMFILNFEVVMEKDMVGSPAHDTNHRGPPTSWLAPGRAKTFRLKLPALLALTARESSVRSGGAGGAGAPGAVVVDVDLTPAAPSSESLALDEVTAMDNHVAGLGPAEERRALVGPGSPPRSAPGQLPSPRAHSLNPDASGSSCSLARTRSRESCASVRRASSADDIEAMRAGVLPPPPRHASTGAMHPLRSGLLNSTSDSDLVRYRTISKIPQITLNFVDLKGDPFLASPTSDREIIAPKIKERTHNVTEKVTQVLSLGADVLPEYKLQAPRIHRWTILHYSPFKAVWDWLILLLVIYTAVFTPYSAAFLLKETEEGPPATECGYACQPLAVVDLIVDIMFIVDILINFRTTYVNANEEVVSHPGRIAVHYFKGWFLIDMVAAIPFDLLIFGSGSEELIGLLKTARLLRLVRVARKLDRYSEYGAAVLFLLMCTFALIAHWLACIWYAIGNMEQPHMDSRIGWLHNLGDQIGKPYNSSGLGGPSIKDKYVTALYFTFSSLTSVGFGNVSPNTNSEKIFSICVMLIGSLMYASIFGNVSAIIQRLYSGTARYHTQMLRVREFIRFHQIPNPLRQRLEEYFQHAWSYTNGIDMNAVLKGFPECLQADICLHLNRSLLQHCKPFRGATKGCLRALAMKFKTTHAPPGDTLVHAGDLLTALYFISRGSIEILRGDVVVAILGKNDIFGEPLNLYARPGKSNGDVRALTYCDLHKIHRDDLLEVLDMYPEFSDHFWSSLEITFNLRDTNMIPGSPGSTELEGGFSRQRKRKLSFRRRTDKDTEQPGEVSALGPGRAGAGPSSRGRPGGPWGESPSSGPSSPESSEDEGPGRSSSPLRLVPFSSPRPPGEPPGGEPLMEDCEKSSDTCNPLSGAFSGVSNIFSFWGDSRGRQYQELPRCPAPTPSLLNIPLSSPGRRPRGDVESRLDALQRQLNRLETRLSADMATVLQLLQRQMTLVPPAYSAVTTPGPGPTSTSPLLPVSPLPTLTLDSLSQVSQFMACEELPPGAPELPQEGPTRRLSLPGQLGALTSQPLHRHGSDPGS
Histone deacetylase 1, sequence (Q13547 whole entry): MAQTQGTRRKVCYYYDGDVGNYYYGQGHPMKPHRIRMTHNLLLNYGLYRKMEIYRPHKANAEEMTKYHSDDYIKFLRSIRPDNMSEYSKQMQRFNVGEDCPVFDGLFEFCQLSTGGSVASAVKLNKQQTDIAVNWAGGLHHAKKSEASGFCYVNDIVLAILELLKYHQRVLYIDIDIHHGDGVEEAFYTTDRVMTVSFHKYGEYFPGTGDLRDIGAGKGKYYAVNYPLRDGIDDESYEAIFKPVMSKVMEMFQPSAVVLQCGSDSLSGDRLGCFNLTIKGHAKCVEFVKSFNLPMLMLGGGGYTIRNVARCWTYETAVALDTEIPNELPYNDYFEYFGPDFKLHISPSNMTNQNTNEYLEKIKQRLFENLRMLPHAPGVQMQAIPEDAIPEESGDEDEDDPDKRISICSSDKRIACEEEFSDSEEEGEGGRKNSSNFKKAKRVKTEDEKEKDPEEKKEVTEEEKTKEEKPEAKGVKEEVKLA
Histone deacetylase 4, sequence (P56524 whole entry): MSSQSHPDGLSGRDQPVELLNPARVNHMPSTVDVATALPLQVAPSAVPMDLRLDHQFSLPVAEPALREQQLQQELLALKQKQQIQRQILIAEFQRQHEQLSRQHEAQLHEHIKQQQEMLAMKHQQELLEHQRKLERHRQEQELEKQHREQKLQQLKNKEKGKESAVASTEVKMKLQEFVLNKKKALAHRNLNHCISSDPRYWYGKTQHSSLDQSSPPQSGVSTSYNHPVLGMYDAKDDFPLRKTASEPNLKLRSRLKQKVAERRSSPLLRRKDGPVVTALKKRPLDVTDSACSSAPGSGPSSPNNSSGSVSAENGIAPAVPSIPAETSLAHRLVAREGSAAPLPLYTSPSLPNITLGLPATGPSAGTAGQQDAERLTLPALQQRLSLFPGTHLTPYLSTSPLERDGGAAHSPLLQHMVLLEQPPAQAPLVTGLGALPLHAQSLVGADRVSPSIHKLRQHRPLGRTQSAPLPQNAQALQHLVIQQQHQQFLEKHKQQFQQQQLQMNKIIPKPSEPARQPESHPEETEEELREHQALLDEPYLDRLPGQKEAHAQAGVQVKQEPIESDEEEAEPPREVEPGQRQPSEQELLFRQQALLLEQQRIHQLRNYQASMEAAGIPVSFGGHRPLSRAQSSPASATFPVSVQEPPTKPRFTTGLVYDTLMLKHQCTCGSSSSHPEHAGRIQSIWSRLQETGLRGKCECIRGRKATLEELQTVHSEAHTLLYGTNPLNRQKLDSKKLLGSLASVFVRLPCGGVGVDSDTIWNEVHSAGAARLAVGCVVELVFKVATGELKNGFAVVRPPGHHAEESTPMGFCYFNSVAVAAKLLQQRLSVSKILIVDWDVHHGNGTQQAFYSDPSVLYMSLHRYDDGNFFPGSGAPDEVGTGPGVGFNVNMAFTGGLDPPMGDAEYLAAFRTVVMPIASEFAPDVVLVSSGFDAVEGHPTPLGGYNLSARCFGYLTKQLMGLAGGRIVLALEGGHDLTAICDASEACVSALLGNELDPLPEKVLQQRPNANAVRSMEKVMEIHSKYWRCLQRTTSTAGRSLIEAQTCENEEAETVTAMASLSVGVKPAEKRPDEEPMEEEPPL
Histone deacetylase 3, sequence (O15379 whole entry): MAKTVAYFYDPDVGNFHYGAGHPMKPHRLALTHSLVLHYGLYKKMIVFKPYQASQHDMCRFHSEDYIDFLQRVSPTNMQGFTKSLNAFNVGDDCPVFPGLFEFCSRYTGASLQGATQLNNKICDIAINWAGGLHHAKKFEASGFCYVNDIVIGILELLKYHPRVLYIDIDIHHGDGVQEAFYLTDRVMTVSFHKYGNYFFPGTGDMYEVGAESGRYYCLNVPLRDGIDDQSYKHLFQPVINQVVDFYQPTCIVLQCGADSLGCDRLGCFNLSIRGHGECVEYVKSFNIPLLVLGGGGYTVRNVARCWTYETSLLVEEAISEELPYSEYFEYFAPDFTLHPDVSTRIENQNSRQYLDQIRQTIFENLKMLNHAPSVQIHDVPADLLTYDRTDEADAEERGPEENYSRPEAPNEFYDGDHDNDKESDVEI
Histone deacetylase 2, sequence (Q92769 whole entry): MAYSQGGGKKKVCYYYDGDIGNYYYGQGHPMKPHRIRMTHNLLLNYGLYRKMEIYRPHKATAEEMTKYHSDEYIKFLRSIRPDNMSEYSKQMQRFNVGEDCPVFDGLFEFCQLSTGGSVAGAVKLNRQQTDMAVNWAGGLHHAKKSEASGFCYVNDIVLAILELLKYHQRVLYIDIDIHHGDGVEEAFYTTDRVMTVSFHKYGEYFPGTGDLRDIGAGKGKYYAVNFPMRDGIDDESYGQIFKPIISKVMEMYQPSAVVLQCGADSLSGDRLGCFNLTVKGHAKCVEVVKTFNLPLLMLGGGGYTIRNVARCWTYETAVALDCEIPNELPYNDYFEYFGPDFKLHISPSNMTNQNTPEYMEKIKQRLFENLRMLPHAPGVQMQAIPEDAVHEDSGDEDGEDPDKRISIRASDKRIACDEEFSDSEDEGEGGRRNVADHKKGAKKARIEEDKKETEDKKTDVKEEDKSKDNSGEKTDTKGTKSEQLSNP

For `Cc1[nH]c2ccccc2c1CCN1Cc2ccc(/C=C/C(=O)NO)cc2C1`, the IC50 was found to be 0.027 µM at Histone deacetylase 1, 0.041 µM with HCT-116, 4.8 µM in data set [1] and 0.232 µM in data set [2].

For the molecule `Cc1[nH]c2ccccc2c1CCN1CCc2ccc(/C=C/C(=O)NO)cc2CC1`, the IC50 against Histone deacetylase 1 is 0.076 µM; with HCT-116, 0.545 µM; in data set [1] it was 3.2 µM; in data set [2], > 1 µM.

In the case of `Cc1[nH]c2ccccc2c1C1CCCN(Cc2ccc(/C=C/C(=O)NO)cc2)C1` (configuration not stated), the IC50 was found to be 0.005 µM on Histone deacetylase 1, 0.0056 µM in the data set with HCT-116, 27.6 µM in data set [1] and 0.031 µM in [2]. The same molecule yielded a pKa in [3] of 7.8.

On to `Cc1[nH]c2ccccc2c1C1CCN(Cc2ccc(/C=C/C(=O)NO)cc2)C1` (configuration not stated), for which the IC50 is 0.0028 µM on Histone deacetylase 1, 0.0032 µM with HCT-116, 13.4 µM in data set [1] and 0.014 µM in data set [2].

Regarding `Cc1[nH]c2ccccc2c1CC1CCCCN1Cc1ccc(/C=C/C(=O)NO)cc1` (configuration not stated), the IC50 was 0.024 µM on Histone deacetylase 1, 0.027 µM with HCT-116 and 0.153 µM in data set [2].

Consider `Cc1[nH]c2ccccc2c1CCN1CCCC1c1ccc(/C=C/C(=O)NO)cc1` (configuration not stated), for which the IC50 was determined as 0.001 µM in the data set with HCT-116, 19.4 µM in data set [1] and 0.0043 µM in [2].

Take `Cc1[nH]c2ccccc2c1CCN1CCc2cc(/C=C/C(=O)NO)ccc2C1`: the IC50 on Histone deacetylase 1 amounted to 0.041 µM; with HCT-116, 0.119 µM; in [2], 0.725 µM.

For the molecule `CC(C)(C)c1[nH]c2ccccc2c1[C@H]1CCCN(Cc2ccc(/C=C/C(=O)NO)cc2F)C1`, the IC50 was 0.028 µM on Histone deacetylase 4; 0.217 µM on Histone deacetylase 8; 0.031 µM against Histone deacetylase 2; 0.0008 µM with HCT-116; 0.009 µM against Histone deacetylase 3; 0.118 µM in [4]. Also, the IC50 in [2] is 0.0054 µM.

Turning to `O=C(/C=C/c1ccc(CN2CCCC(c3c[nH]c4ccccc34)C2)c(F)c1)NO` (configuration not stated), the IC50 against Histone deacetylase 1 was found to be 0.136 µM; with HCT-116, 0.332 µM; in [2], 3.52 µM.

For `O=C(/C=C/c1ccc(CN2CCCC(c3c(-c4ccccc4)[nH]c4ccccc34)C2)c(F)c1)NO` (configuration not stated), the 50% inhibitory concentration (IC50) on Histone deacetylase 1 came out at 0.016 µM; in the data set with HCT-116, 0.011 µM; in [2], 0.106 µM. In addition, the pKa in [3] was 7.4.

For `CC(C)(C)c1[nH]c2ccccc2c1C1CCCN(Cc2ccc(/C=C/C(=O)NO)cc2F)C1` (configuration not stated), the IC50 is 0.0038 µM in the data set on HCT-116 and 0.02 µM in data set [2]. This molecule returned a pKa in data set [3] of 7.3.

In the case of `CC(C)(C)c1[nH]c2ccccc2c1[C@@H]1CCCN(Cc2ccc(/C=C/C(=O)NO)cc2F)C1`, the IC50 came out at 0.038 µM at Histone deacetylase 4; 0.364 µM against Histone deacetylase 8; 0.048 µM against Histone deacetylase 2; 0.143 µM in the data set with HCT-116; 0.021 µM against Histone deacetylase 3; 0.11 µM in data set [4]. In data set [2], this molecule registered an IC50 of 0.443 µM.

In the case of `CC(C)(C)c1[nH]c2ccccc2c1C1CCCN(Cc2ccc(/C=C/C(=O)NO)cc2Cl)C1` (configuration not stated), the IC50 in the data set with HCT-116 was found to be 0.0052 µM; in data set [1] it was 9.9 µM; in [2] it was 0.06 µM. Moreover, the pKa in [3] worked out at 7.4.

Consider `Cc1[nH]c2ccccc2c1CCN1CCc2ccc(/C=C/C(=O)NO)cc2C1`, for which the half-inhibitory concentration (IC50) on Histone deacetylase 1 came to 0.013 µM; in the data set on HCT-116, 0.042 µM; in data set [1], 2.7 µM; in data set [2], 0.165 µM.

On to `O=C(/C=C/c1ccc(CN2CCCC(c3c[nH]c4ccccc34)C2)cc1)NO` (configuration not stated), for which the IC50 on Histone deacetylase 1 came to 0.011 µM; with HCT-116 it was 0.025 µM; in [2] it was 0.141 µM. In data set [3], this molecule registered a pKa of 7.3.

As to `O=C(/C=C/c1ccc(CN2CCCC(c3c(-c4ccccc4)[nH]c4ccccc34)C2)cc1)NO` (configuration not stated), the IC50 against Histone deacetylase 1 worked out at 0.011 µM; in the data set on HCT-116, 0.0069 µM; in data set [2] it was 0.031 µM. For the same molecule, the pKa in data set [3] is 7.7.

Regarding `CC(C)(C)c1[nH]c2ccccc2c1C1CCCN(Cc2ccc(/C=C/C(=O)NO)cc2)C1` (configuration not stated), the results for the IC50 (with HCT-116; in data set [1]; in data set [2]) were 0.0009 µM, 13.5 µM and 0.0063 µM, respectively. The pKa in [3] was determined as 7.8.

`O=C(/C=C/c1ccc(CN(CCO)CCc2c[nH]c3ccccc23)cc1)NO` [DACINOSTAT]: the results for the IC50 (in the data set with HCT-116; in [2]) were 0.013 µM and 0.161 µM, respectively.

By IC50 is commonly meant the concentration at which inhibition is half-maximal. One may read the pKa as the negative logarithm of the acid dissociation constant. A high value points to a group that holds its proton tightly.
